The target of test [1] is Lysosomal alpha-glucosidase (Homo sapiens) (UniProt P10253). Kind of test: Activation of alpha-glucosidase using 4-MU-alpha-glucose as substrate.
Test [2] can be described thus: Activation of alpha-galactosidase using 4-MU-alpha-galactose as substrate.
The subject of test [3] is T1, Lysosomal acid glucosylceramidase (Homo sapiens), P04062 [N409S].
T1 sequence (whole entry): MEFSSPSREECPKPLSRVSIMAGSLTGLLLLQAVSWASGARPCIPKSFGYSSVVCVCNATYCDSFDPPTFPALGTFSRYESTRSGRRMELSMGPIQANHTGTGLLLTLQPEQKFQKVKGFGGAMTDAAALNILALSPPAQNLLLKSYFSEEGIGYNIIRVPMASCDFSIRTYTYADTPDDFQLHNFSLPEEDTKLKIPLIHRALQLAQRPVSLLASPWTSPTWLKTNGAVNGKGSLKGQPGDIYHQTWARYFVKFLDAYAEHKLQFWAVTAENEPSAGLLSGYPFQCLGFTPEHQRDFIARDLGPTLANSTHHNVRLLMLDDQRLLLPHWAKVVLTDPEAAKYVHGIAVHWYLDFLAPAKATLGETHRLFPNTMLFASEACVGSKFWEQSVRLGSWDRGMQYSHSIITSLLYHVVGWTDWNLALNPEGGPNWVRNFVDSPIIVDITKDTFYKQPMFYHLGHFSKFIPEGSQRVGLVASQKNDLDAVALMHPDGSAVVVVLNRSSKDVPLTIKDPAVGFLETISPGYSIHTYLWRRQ
Description: Activation of glucocerebrosidase N370S mutant in Gaucher patient spleen homogenates using 4-methylumbelliferone-Glc as substrate assessed as half-maximal activation concentration incubated for 5 mins prior to substrate addition measured after 30 to 45 mins by fluorimetric analysis. It counts as tissue-based. The procedure, abridged: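 Spleen homogenate (27 μg final) in pH 5 citrate/phosphate buffer with KCl, NaCl, MgCl₂ and 0.01% Tween-20. Compound was titrated 0.5 nM to 58 μM and preincubated 5 min at room temperature. Reaction used 1 mM 4MU-Glc for 30−45 min at 37 °C and was stopped with NaOH/glycine pH 10. Read-out was fluorescence at Ex 365/Em 440 nm. AC₅₀ is the average of N = 2.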

Activity calls are given as the source filed them.

Take `Cc1cc(C)n2ncc(C(=O)N[C@H]3CC[C@@H](C(C)(C)C)CC3)c2n1`: the result in test [1] and in test [2] was inactive. Further, the Activity in test [3] was found to be 25.9 µM.

Take `COc1ccc(NC(=O)c2cnn3c(-c4ccccc4)cc(C)nc23)cc1`: the outcome in test [1], in test [2] and in test [3] was inactive.

With `Cc1ccc(NC(=O)c2cnn3c(-c4ccccc4)cc(C)nc23)cc1`, the outcome in test [1], in test [2] and in test [3] was inactive.

As for `COc1cc(NC(=O)c2cnn3c(C)cc(C)nc23)cc(OC)c1OC`, the outcome in test [1], in test [2] and in test [3] was inactive.

For the compound `CCc1ccc(NC(=O)c2cnn3c(C)cc(C)nc23)cc1`, the outcome in test [1] and in test [2] was inactive. Moreover, the Activity in test [3] amounted to 3.26 µM.

On to `Cc1cc(C)n2ncc(C(=O)N3CCCC3)c2n1`, for which the outcome in test [1], in test [2] and in test [3] was inactive.

Regarding `Cc1cc(C)n2ncc(C(=O)Nc3ccc(C)c(C)c3)c2n1`, the outcome in test [1] and in test [2] was inactive. Also, in test [3], the Activity was determined as 1.46 µM.

With `COc1ccc(NC(=O)c2cnn3c(C)cc(C)nc23)cc1`, the outcome in test [1] and in test [2] was inactive. Also, the Activity in test [3] is 8.19 µM.

On to `O=C(NC1CCCCC1)c1cnn2c(C(F)F)cc(C3CC3)nc12`, for which the outcome in test [1] and in test [2] was inactive.

`Cc1cc(C)n2ncc(C(=O)Nc3ccc4c(c3)OCCO4)c2n1`: the outcome in test [1] and in test [2] was inactive. Further, in test [3], the Activity was found to be 10.3 µM.

For `CNC(=O)c1cnn2c(C)cc(C)nc12`, the result in test [1], in test [2] and in test [3] was inactive.

Turning to `O=C(Nc1ccccc1Sc1ccccc1)c1cnn2c(C(F)(F)F)cc(C3CC3)nc12`, the outcome in test [1] and in test [2] was inactive.

For `Cc1cc(-c2ccccc2)nc2c(C(=O)Nc3ccc4c(c3)CCC4)cnn12`, the outcome in test [1] and in test [2] was inactive. The Activity in test [3] was found to be 8.19 µM.

As for `COc1ccc(NC(=O)c2cnn3c(C)cc(C)nc23)cc1F`, the outcome in test [1] and in test [2] was inactive. Further, in test [3], the Activity stood at 1.46 µM.

With `Cc1cc(C)n2ncc(C(=O)Nc3ccccc3)c2n1`, the result in test [1] and in test [2] was inactive. Also, in test [3], the Activity worked out at 8.19 µM.

For `Cc1ccc(NC(=O)c2cnn3c(C)cc(C)nc23)cc1`, the outcome in test [1] and in test [2] was inactive. Also, in test [3], the Activity stood at 1.63 µM.

Consider `Cc1cc(C)n2ncc(C(=O)Nc3ccc(S(C)(=O)=O)cc3)c2n1`, for which the result in test [1], in test [2] and in test [3] was inactive.

In the case of `Cc1cc(C)n2ncc(C(=O)Nc3ccc(C(C)(C)C)cc3)c2n1`, the outcome in test [1] and in test [2] was inactive. The Activity in test [3] was 2.31 µM.

Regarding `O=C(Nc1ccc2c(c1)CCC2)c1cnn2c(C(F)F)cc(C3CC3)nc12`, the outcome in test [1] and in test [2] was inactive.

Turning to `Cc1cc(C)n2ncc(C(=O)Nc3ccncc3)c2n1`, the result in test [1], in test [2] and in test [3] was inactive.

As for `Cc1cc(C)n2ncc(C(=O)N[C@H]3CC[C@H](C(C)(C)C)CC3)c2n1`, the result in test [1] and in test [2] was inactive. The Activity in test [3] amounted to 4.11 µM.

`Cc1cc(C)n2ncc(C(=O)Nc3cccc(C(F)(F)F)c3)c2n1`: the outcome in test [1] and in test [2] was inactive. In test [3], the Activity came out at 41.1 µM.

In the case of `Cc1cc(C)n2ncc(C(=O)Nc3cc(Cl)cc(Cl)c3)c2n1`, the outcome in test [1] and in test [2] was inactive. Further, the Activity in test [3] came out at 25.9 µM.

Regarding `CCc1ccc(NC(=O)c2cnn3c(C(F)F)cc(C4CC4)nc23)cc1`, the result in test [1] and in test [2] was inactive.

In the case of `Cc1cc(C)n2ncc(C(=O)Nc3ccccc3C)c2n1`, the result in test [1] and in test [2] was inactive. Moreover, the Activity in test [3] was found to be 16.3 µM.

With `CC(=O)c1ccc(NC(=O)c2cnn3c(C)cc(C)nc23)cc1`, the outcome in test [1] and in test [2] was inactive. For the same compound, the Activity in test [3] was determined as 163 µM.

In the case of `Cc1ccc(NC(=O)c2cnn3c(C)cc(C)nc23)c(C)c1`, the result in test [1] and in test [2] was inactive. Besides, in test [3], the Activity was found to be 13 µM.

For the compound `Cc1cc(C)n2ncc(C(=O)NCc3ccco3)c2n1`, the result in test [1] and in test [2] was inactive. Besides, the Activity in test [3] is 51.7 µM.

For the compound `COc1ccc(NC(=O)c2cnn3c(C)cc(C)nc23)cc1Cl`, the result in test [1] and in test [2] was inactive. In addition, in test [3], the Activity was 2.06 µM.

As for `Cc1cccc(NC(=O)c2cnn3c(C)cc(C)nc23)c1`, the outcome in test [1] and in test [2] was inactive. Besides, the Activity in test [3] stood at 6.51 µM.

Regarding `Cc1cc(C)n2ncc(C(=O)NC3CCCCC3)c2n1`, the outcome in test [1] and in test [2] was inactive. In test [3], the Activity was 10.3 µM.

Turning to `Cc1cc(C)n2ncc(C(=O)NC(C)C)c2n1`, the outcome in test [1], in test [2] and in test [3] was inactive.

As for `COc1ccc(NC(=O)c2cnn3c(C)cc(C)nc23)cc1OC`, the result in test [1], in test [2] and in test [3] was inactive.

On to `Cc1cc(C)n2ncc(C(=O)Nc3ccc4c(c3)OCO4)c2n1`, for which the outcome in test [1] and in test [2] was inactive. Also, the Activity in test [3] came out at 6.51 µM.

Regarding `Cc1cc(-c2ccccc2)nc2c(C(=O)Nc3ccc(Cl)c(Cl)c3)cnn12`, the result in test [1] and in test [2] was inactive.

`CCc1ccc(NC(=O)c2cnn3c(C)cc(-c4ccccc4)nc23)cc1`: the outcome in test [1] and in test [2] was inactive. Also, the Activity in test [3] was found to be 12.9 µM.

In the case of `Cc1cc(C)n2ncc(C(=O)NCc3ccccc3)c2n1`, the outcome in test [1] and in test [2] was inactive. Also, the Activity in test [3] amounted to 51.7 µM.

Take `Cc1cc(C)n2ncc(C(=O)Nc3cccc(C#N)c3)c2n1`: the result in test [1], in test [2] and in test [3] was inactive.

With `CC(=O)Nc1cccc(NC(=O)c2cnn3c(C)cc(C)nc23)c1`, the result in test [1], in test [2] and in test [3] was inactive.

With `Cc1cc(C)n2ncc(C(=O)Nc3ccc(C#N)cc3)c2n1`, the result in test [1] and in test [2] was inactive. For the same compound, the Activity in test [3] was found to be 20.6 µM.

As for `Cc1cc(-c2ccccc2)n2ncc(C(=O)Nc3ccccc3Sc3ccccc3)c2n1`, the outcome in test [1], in test [2] and in test [3] was inactive.

With `Cc1cc(-c2ccccc2)n2ncc(C(=O)Nc3ccc(Cl)c(Cl)c3)c2n1`, the result in test [1], in test [2] and in test [3] was inactive.

For `Cc1cc(C)n2ncc(C(=O)NCC(C)C)c2n1`, the outcome in test [1] and in test [2] was inactive. Also, the Activity in test [3] came out at 32.6 µM.

With `CC(=O)Nc1ccc(NC(=O)c2cnn3c(C)cc(C)nc23)cc1`, the result in test [1], in test [2] and in test [3] was inactive.

Turning to `Cc1cc(C)n2ncc(C(=O)Nc3ccc4c(c3)CCC4)c2n1`, the result in test [1] and in test [2] was inactive. In test [3], the Activity came to 2.59 µM.

As for `CC(=O)c1cccc(NC(=O)c2cnn3c(C)cc(C)nc23)c1`, the outcome in test [1] and in test [2] was inactive. The Activity in test [3] came to 32.6 µM.

Take `Cc1cc(C)n2ncc(C(=O)Nc3ccccc3Sc3ccccc3)c2n1`: the outcome in test [1] and in test [2] was inactive. The Activity in test [3] was 18.3 µM.
